# Marks after values point to notes of the source that are not given here.
# Legend:
# [1] = treatment-emergent adverse events and safety, MAD study; type: in vivo, human; conditions: MAD and PET studies
# Summary of the method: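 Safety covered treatment-emergent adverse events, physical examinations, laboratory tests, 12-lead ECG and vital signs. Subjects were healthy volunteers on 10 days of once-daily oral test compound (10–100 mg) or placebo, double-blind and randomized, six active and two placebo per cohort.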
# [2] = molecular target: T1, FAAH (Homo sapiens, UniProt O00519); assay: FAAH activity in leukocytes; type: in vivo
# T1 sequence (O00519 1-579): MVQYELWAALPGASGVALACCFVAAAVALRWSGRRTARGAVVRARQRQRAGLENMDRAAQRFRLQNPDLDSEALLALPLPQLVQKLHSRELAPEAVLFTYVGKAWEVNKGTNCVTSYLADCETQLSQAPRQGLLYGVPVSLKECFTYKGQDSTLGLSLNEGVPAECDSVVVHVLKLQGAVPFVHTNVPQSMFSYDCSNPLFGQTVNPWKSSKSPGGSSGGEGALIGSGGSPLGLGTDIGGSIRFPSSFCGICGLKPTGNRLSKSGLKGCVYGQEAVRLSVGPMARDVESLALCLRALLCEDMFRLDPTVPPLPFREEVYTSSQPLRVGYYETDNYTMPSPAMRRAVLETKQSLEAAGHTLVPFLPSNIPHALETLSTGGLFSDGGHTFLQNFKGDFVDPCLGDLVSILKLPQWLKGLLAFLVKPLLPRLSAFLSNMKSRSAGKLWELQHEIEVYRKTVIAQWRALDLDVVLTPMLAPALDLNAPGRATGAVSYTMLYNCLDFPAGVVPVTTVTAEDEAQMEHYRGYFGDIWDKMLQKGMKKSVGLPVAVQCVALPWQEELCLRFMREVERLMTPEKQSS
# Summary of the method: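 Leukocyte FAAH activity was assayed in healthy volunteers dosed orally once daily for 10 days (10–100 mg cohorts, placebo controls). It was expressed as percent of predose activity. Sampling ran 0–24 h postdose on day 1 and 0–96 h after the day-10 dose. In the PET study, leukocytes were also sampled at scan midpoint, about 4 h 45 min postdose.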
# [3] = JNJ-42165279 concentration in CSF, MAD study; type: in vivo, human; conditions: after 7 days
# Summary of the method: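 Test compound in CSF was quantified by a validated LC/MS/MS method after 7 days of once-daily oral dosing in healthy volunteers: 10 mg young men, 25 mg young men, and 100 mg elderly (men only). Values were related to plasma concentrations at Cmax on day 10.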
# [4] = plasma protein binding; type: in vitro ADME; conditions: humans, estimated
# [5] = behavioral evaluations; type: in vivo, human
# [6] = tested on: plasma FAA (AEA, OEA, PEA); assay: FAA concentrations in plasma; type: in vivo, human
# Summary of the method: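 Plasma AEA, OEA and PEA were followed in healthy volunteers given oral test compound (10–100 mg) or placebo once daily for 10 days, six active and two placebo per cohort. Concentration–time profiles were taken on day 1 (0–24 h postdose) and day 10 (0–96 h postdose). Mean peak values were compared with mean peak placebo values.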
# [7] = molecular target: T2, brain FAAH (Homo sapiens, UniProt O00519); assay: brain FAAH occupancy by PET with [11C]MK3168; type: in vivo
# T2 sequence (O00519 1-579): T1 sequence (O00519 1-579)
# Summary of the method: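 Healthy men were scanned by PET with [11C]MK3168 at baseline. In Part 2, scans followed single oral doses (2.5–100 mg range, adaptive; tracer injected 1 h postdose), with repeat doses at least 1 week apart. In Part 3, scans were 24 h after a single dose and 24 h after the last of 7 daily doses. Occupancy came from two-tissue compartment VT, baseline versus treatment.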
# [8] = tested on: FAAH; conditions: cited from earlier work
# [9] = JNJ-42165279 plasma and urine pharmacokinetics, MAD study; type: in vivo, human
# Summary of the method: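 Plasma and urine samples were taken from healthy volunteers given oral test compound once daily for 10 days (10–100 mg cohorts). Plasma was assayed by validated LC/MS/MS, with profiles over 0–24 h on day 1 and 0–96 h on day 10. PK parameters came from noncompartmental analysis. Accumulation ratios compared day 10 with day 1.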
# [10] = tested on: CSF FAA (AA, AEA, OEA); assay: FAA concentrations in CSF; type: in vivo, human; conditions: for AEA concentration in cerebrospinal fluid / OEA concentration in cerebrospinal fluid / AA concentration in cerebrospinal fluid: young male volunteers, mean (SD)
# Summary of the method: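 CSF sampled in the double-blind, placebo-controlled multiple-ascending-dose study in healthy volunteers. Oral test compound or placebo was given once daily for 10 days: 10, 25 or 75 mg in young men, 100 mg in young women, 100 mg in elderly subjects. AEA, OEA and arachidonic acid were measured predose and after 6–7 days of dosing. Values were expressed against predose or baseline.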
# [11] = single clinical doses, healthy volunteers; cited from earlier work
# [12] = tested on: WBC FAAH; conditions: 4 mg once-daily dose more than sufficient; cited from earlier work
# [13] = patients with osteoarthritis; cited from earlier work
# [14] = [11C]MK3168 radiometabolite analysis and brain uptake; type: in vivo, human; conditions: for standardized uptake value (SUV), gray matter regions / tracer uptake in gray matter regions: baseline
# Summary of the method: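 In healthy men, the tracer was given as a slow IV bolus (356 ± 57MBq; molar activity 111 ± 67 GBq/μmol), synchronized with a 90-min list-mode PET/CT acquisition after low-dose CT for attenuation correction. Discrete arterial samples at each scan measured parent tracer and radiometabolites as the input function. Brain time-activity curves came from MRI-coregistered, template-based regions.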
# [15] = tested on: human FAAH; conditions: cited from earlier work
# [16] = ∼24 h after stopping the 10 mg dosing
# [17] = day 10 vs day 1, doses 10–100 mg, range across cohorts
# [18] = Predose (baseline), 10 mg cohort
# [19] = Predose (baseline), 25 mg cohort
# [20] = Predose (baseline), 75 mg cohort
structure (smiles),measurement,setting,value
O=C(Nc1cnccc1Cl)N1CCN(Cc2ccc3c(c2)OC(F)(F)O3)CC1 [JNJ‐42165279],"deaths, serious or severe TEAEs, discontinuations due to TEAEs",[1],"No deaths, serious, or severe treatment emergent adverse event (TEAEs) or discontinuations due to TEAEs"
same,"vital signs, ECG parameters including QTc, physical examination",[1],no clinically significant treatment effects were observed
same,"FAAH activity remaining in leukocytes, mean trough","[2]; relative to predose values, after a single dose, 10–100 mg dose range",7.85–10.4%
same,FAAH activity recovered in leukocytes,[2]; [16],~50%
same,Mean concentration of JNJ-42165279 in CSF,[3]; cohort A (25 mg),8.95 ng/mL
same,Mean concentration of JNJ-42165279 in CSF,"[3]; cohort D, men only",31.8 ng/mL
same,Mean concentration of JNJ-42165279 in CSF,[3]; cohort E (10 mg),2.67 ng/mL
same,CSF concentration relative to plasma values at Cmax on day 10,[3]; slightly over,over 3%
same,unbound fraction,[4],6.4–7.5%
same,quality of working memory (QWM),"[5]; 100 mg, elderly volunteers, P ≤ 0.05, 4 h postdose days 1, 6, 10",significant negative treatment effect
same,ARCI-53 report,"[5]; 100 mg, women of nonchild-bearing potential",slight similarity to sedatives and dissimilarity to stimulants
same,"treatment effect on tapping, tracking, and postural stability",[5]; MAD study,No treatment effects were observed
same,ARCI-53: experiences similar to marijuana or hallucinogens,[5]; all groups,no groups reported experiences similar to marijuana or hallucinogens
same,doses with maximal effect on plasma AEA turnover,[6]; in vivo,≥ 75 mg
same,increase of plasma AEA levels,[6]; lowest dose tested in the MAD study (10 mg),≥ 10 fold
same,mean peak plasma AEA concentration versus mean peak placebo values,[6]; single doses 10–100 mg,5.5–10 fold
same,mean peak plasma OEA and PEA concentrations versus mean peak placebo,[6]; single doses 10–100 mg,4.3–5.6 fold
same,occupancy of brain FAAH,[7]; 24 h after dosing with 10 mg,80–85%
same,FAAH occupancy at trough,[7]; after the first dose of 10 mg,> 80%
same,doses giving saturation of brain FAAH occupancy,[7]; in vivo,≥ 10 mg
same,brain FAAH occupancy,"[7]; single doses of 2.5 and 5 mg, at estimated Cmax","lesser, although appreciable, occupancy"
same,brain FAAH occupancy,"[7]; single doses of 10, 25, and 50 mg, at estimated Cmax",96–98%
same,brain FAAH occupancy,[7]; [16],≥ 80%
same,affinity for human over rat FAAH,[8],much higher affinity
same,estimated accumulation ratio for AUC,[9]; [17],144–337%
same,estimated accumulation ratio for Cmax,[9]; [17],98–156%
same,terminal half-life,[9]; in vivo,8 to 14 h
same,Mean plasma half-life,"[9]; range of cohort means, 10–100 mg QD",8.14 to 14.1 h
same,increase of mean CSF AEA concentration relative to predose,[10]; 10 mg daily for 7 days,~45 fold
same,increase of mean CSF OEA concentration relative to predose,[10]; 10 mg daily for 7 days,~6.6 fold
same,increase of mean CSF AEA concentration relative to predose,[10]; 25 mg daily for 7 days,~41 fold
same,increase of mean CSF OEA concentration relative to predose,[10]; 25 mg daily for 7 days,~5.8 fold
same,increase of mean CSF AEA concentration relative to predose,[10]; 75 mg daily for 7 days,~77 fold
same,increase of mean CSF OEA concentration relative to predose,[10]; 75 mg daily for 7 days,~7.4 fold
same,AEA concentration in cerebrospinal fluid,"[10]; Day 7, 10 mg daily",12.6 (4.86)
same,OEA concentration in cerebrospinal fluid,"[10]; Day 7, 10 mg daily",139 (42.0)
same,AA concentration in cerebrospinal fluid,"[10]; Day 7, 25 mg daily, n=5",1.44 (0.52) ^b
same,AEA concentration in cerebrospinal fluid,"[10]; Day 7, 25 mg daily, n=5",21.24 (7.39) ^b
same,OEA concentration in cerebrospinal fluid,"[10]; Day 7, 25 mg daily, n=5",116.81 (26.07) ^b
same,AA concentration in cerebrospinal fluid,"[10]; Day 7, 75 mg daily, n=5",1.81 (0.72) ^b
same,AEA concentration in cerebrospinal fluid,"[10]; Day 7, 75 mg daily, n=5",28.88 (9.52) ^b
same,OEA concentration in cerebrospinal fluid,"[10]; Day 7, 75 mg daily, n=5",150.24 (34.64) ^b
same,AEA concentration in cerebrospinal fluid,[10]; [18],0.28 (0.31)
same,OEA concentration in cerebrospinal fluid,[10]; [18],21.2 (5.33)
same,AA concentration in cerebrospinal fluid,[10]; [19],1.85 (0.52)
same,AEA concentration in cerebrospinal fluid,[10]; [19],0.52 (0.16)
same,OEA concentration in cerebrospinal fluid,[10]; [19],20.15 (10.19)
same,AA concentration in cerebrospinal fluid,[10]; [20],2.04 (0.86)
same,AEA concentration in cerebrospinal fluid,[10]; [20],0.38 (0.21)
same,OEA concentration in cerebrospinal fluid,[10]; [20],20.21 (8.25)
same,increase of AEA concentrations in CSF,[10]; after 7 days of dosing,40–70 fold
CCCCCCC(C)(C)c1cc(O)c2c(c1)OC(C)(C)C1CCC(=O)CC21 (stereo not shown) [nabilone],effect on cognitive performance,[11],notable impairment on cognitive performance
O=C(Nc1cccnn1)N1CCC(=Cc2cccc(Oc3ccc(C(F)(F)F)cn3)c2)CC1 [PF‐04457845],inhibition of WBC FAAH,[12],97%
same,effect on pain perception,[13],no effect on pain perception
CN(C)C(=O)[C@H]1C[C@@H]1c1ccc(-c2ncn(C)c2Sc2ccc(Cl)cn2)cc1 [[^11C]MK3168],"standardized uptake value (SUV), gray matter regions",[14]; at 20 min,~3.0
same,tracer uptake in gray matter regions,[14]; at 20 min,~15 kBq/cc
same,"standardized uptake value (SUV), gray matter regions",[14]; at 90 min,~2.0
same,tracer uptake in gray matter regions,[14]; at 90 min,~10 kBq/cc
same,parent tracer remaining in plasma,"[14]; baseline scans, 10 min postinjection",30–40%
same,elimination of tracer from plasma,"[14]; baseline scans, 60 min p.i.",almost complete elimination
same,IC50,[15],1 ± 0.6 nM

# Source: paper PMC6039207 (Clinical and Translational Science, 2018)
